From ChEMBL document CHEMBL1148841, “Synthesis, structural revision, and antioxidant activities of antimutagenic homoisoflavonoids from Hoffmanosseggia intricata” (Bioorg Med Chem Lett, 2007)
pIC50: −log10 of the molar value.

What was measured:
[1] = Antioxidant activity assessed as superoxide scavenging activity by NBT reduction assay; type: functional
Method in brief: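 Superoxide radicals produced in vitro by a non-enzymatic system; scavenging followed by nitro blue tetrazolium photoreduction, read spectrophotometrically at 560 nm; activity given as the concentration giving 50% inhibition (IC50).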

[2] = system: Radical scavenging activity; experiment: Antioxidant activity assessed as DPPH free radical scavenging activity; type: functional
Method in brief: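 Scavenging measured as reduction of the coloured DPPH (1,1-diphenyl-2-picrylhydrazyl) radical in methanolic solution; activity given as IC50.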

Compound | pIC50 [1] | pIC50 [2]
O=C1O[C@H]([C@@H](O)CO)C(O)=C1O [ASCORBIC ACID] | 3.07 | 4.60
COc1ccc(O)c(C(C)(C)C)c1.COc1ccc(O)cc1C(C)(C)C [BUTYLATED HYDROXYANISOLE] | 3.02 | 4.47
COc1ccc(/C=C2\COc3c(ccc(OC)c3O)C2=O)cc1 [INTRICATIN] | < 3.70 | < 3.70

Further lines, results first:

pIC50 [1] | pIC50 [2] | Compound
5.07 | 5.35 | O=C1/C(=C/c2ccc(O)c(O)c2)COc2c1ccc(O)c2O
4.58 | 5.08 | O=C1/C(=C/c2ccc(O)cc2)COc2c1ccc(O)c2O
4.52 | 5.00 | COc1ccc(/C=C2\COc3c(ccc(O)c3O)C2=O)cc1 [INTRICATINOL]
